# Published values gathered from unrelated publications.
# Target: Casein kinase I isoform gamma-2 (CSNK1G2, Homo sapiens, UniProt P78368)
Compound,assay,setting,quantity,value
O=C(Nc1cnn(-c2csc(C(=O)NC3COC3)c2)c1)Nc1c(F)cccc1Cl,"enzyme activity, inhibitor",5 µM,remaining activity,90.2%
NS(=O)(=O)c1cc(NC(=O)C2(c3ccccc3Cl)CC2)ccc1Oc1cccc(Cl)c1,"cell-free assay, competition with immobilised ligand",1 µM,remaining binding,82%
Cc1sc(C(=O)NC2COC2)cc1-n1cc(NC(=O)Nc2c(F)cccc2Cl)cn1,"enzyme activity, inhibitor",10 µM,remaining activity,104%
Nc1ncnc2occ(-c3ccc(NC(=O)Nc4cc(C(F)(F)F)ccc4F)cc3)c12,"cell-free assay, inhibitor",20 µM,remaining signal,6.8%
O=C1NC(=O)c2cc(Nc3ccc(F)cc3)c(Nc3ccc(F)cc3)cc21,cell-free assay,0.5 µM,remaining signal,97.5%
Nc1cnc(N2CCc3cc(S(=O)(=O)Nc4c(F)cc(Cl)cc4F)cc(N4CCCC4=O)c32)nc1,"cell-free assay, competition with immobilised ligand",1 µM,remaining binding,88%
CN(CCCC(F)(F)F)c1nccc(-c2cnn3ncccc23)n1,binding,1 µM,remaining binding,100%
COc1cc2ncnc(Nc3ccc(Oc4ccccc4)cc3C)c2cc1OC,"enzyme activity, inhibitor",1 µM,inhibition,5%
Cc1ccc(C(=O)Nc2ccc(CN3CCN(C)CC3)c(C(F)(F)F)c2)cc1C#Cc1cnc2cccnn12,"enzyme activity, inhibitor",23.5 nM,remaining activity,96%
COc1ccc2c(O[C@@H]3C[C@H]4C(=O)N[C@]5(C(=O)O)CC5/C=C\CCCCC[C@H](NC(=O)OC5CCCC5)C(=O)N4C3)cc(-c3csc(NC(=O)C(C)C)n3)nc2c1C (stereo partly shown),"cell-free assay, competition with immobilised ligand",1 µM,remaining binding,90%
O=C(CSc1nc2nccnc2c(=O)n1CCc1ccccc1)Nc1nccs1,"enzyme activity, inhibitor",10 µM,inhibition,14%
Cc1ccc(Nc2nccc(N(C)c3ccc4c(C)n(C)nc4c3)n2)cc1S(N)(=O)=O,"cell-free assay, inhibitor",0.5 µM,remaining signal,96.9%
CNC(=O)c1cc(Oc2ccc(NC(=O)Nc3ccc(Cl)c(C(F)(F)F)c3)cc2)ccn1,"enzyme activity, inhibitor",10 µM,inhibition,-4%
COc1cc(Nc2cnc(C#N)c(O[C@H](C)CN(C)C)n2)ncc1-c1cnn(C)c1,"enzyme activity, inhibitor, radiometric",1 µM,remaining activity,101%
C[C@@H](c1cccc(C#N)c1)n1cc(Cl)cc(C(N)=O)c1=N,"cell-free assay, competition with immobilised ligand",1 µM,remaining binding,100%
C#Cc1cccc(Nc2ncnc3cc(OCCOC)c(OCCOC)cc23)c1,cell-free assay,0.5 µM,remaining signal,98.3%
CCc1ccccc1C(=O)Nc1n[nH]c2c(C)c(F)c(C3C(C#N)=C(C)N(C)C(C)=C3C#N)cc12,"cell-free assay, competition with immobilised ligand",1 µM,remaining binding,97%
CC(C)(C)c1nc(-c2cccc(NS(=O)(=O)c3c(F)cccc3F)c2F)c(-c2ccnc(N)n2)s1,"enzyme activity, inhibitor, radiometric",1 µM,remaining activity,101%
CN1CCN(c2cnc3c(C4CCN(C(=O)c5ccc(OC(F)(F)F)cc5N)CC4)ncnc3c2)CC1,"cell-free assay, competition with immobilised ligand",1 µM,remaining binding,100%
COc1cc(Nc2c(C#N)cnc3cc(OCCCN4CCN(C)CC4)c(OC)cc23)c(Cl)cc1Cl,cell-free assay,0.5 µM,remaining signal,98.3%
C[C@H](NC(=O)c1cnc2n1[C@](C)(Cc1ccc(C#N)cc1)C(=O)N2c1cc(Cl)c(F)c(Cl)c1)C(=O)NC1(c2ccccn2)CC1,"cell-free assay, competition with immobilised ligand",1 µM,remaining binding,90%
CC(C)(O)[C@H]1CC[C@H](Nc2ccc3ncc(-c4cccc(C(F)(F)F)c4)n3n2)CC1,"enzyme activity, inhibitor",1 µM,remaining activity,96.1%
